Growth data for 5 compounds are collected here from ChEMBL document CHEMBL4406880, “Design, synthesis, and bioactivity of dihydropyrimidine derivatives as kinesin spindle protein inhibitors” (Bioorg Med Chem, 2019).

What all share (assay type): functional
One test has as its system HCT-116. Description: Growth inhibition of human HCT116 cells assessed as growth percentage at 10 uM incubated for 48 hrs by sulforhodamine B assay relative to control. The settings on record: HCT-116, 48 h, read-out: Activity. In a few lines:
(§1)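 NCI-60 one-dose screen: cells in RPMI 1640 with 5% FBS and 2 mM L-glutamine, plated at 5,000–40,000 cells/well and preincubated 24 h at 37 °C, 5% CO2. Compound is added from a DMSO stock to a final 10 µM and incubated 48 h. Cells are TCA-fixed and stained with sulforhodamine B, read at 515 nm. Output is % growth versus untreated control, with a time-zero plate.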

The test system of another test is BT-549. Description: Growth inhibition of human BT549 cells assessed as growth percentage at 10 uM incubated for 48 hrs by sulforhodamine B assay relative to control. As to conditions: BT-549, 48 h, read-out: Activity. In a few lines: as §1
The next test deals with UACC-62. Description: Growth inhibition of human UACC62 cells assessed as growth percentage at 10 uM incubated for 48 hrs by sulforhodamine B assay relative to control. As to conditions: UACC-62, 48 h, read-out: Activity. Put shortly: (§2)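 NCI-60 single-dose screen. Cells were grown in RPMI 1640 with 5% FBS and 2 mM L-glutamine and plated at 5,000–40,000 cells/well. After an overnight preincubation at 37 °C in 5% CO2, compound was added at a final 10 µM from a DMSO stock, with DMSO/PBS controls. After 48 h, cells were TCA-fixed and stained with 0.4% SRB, and absorbance was read at 515 nm. Growth is given as a percentage of untreated control.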

The subject of the next test is PC-3. Briefly: Growth inhibition of human PC3 cells assessed as growth percentage at 10 uM incubated for 48 hrs by sulforhodamine B assay relative to control. As to conditions: PC-3, 48 h, read-out: Activity. In a few lines: as §2
In a further test the test system is SK-OV-3. Description: Growth inhibition of human SKOV3 cells assessed as growth percentage at 10 uM incubated for 48 hrs by sulforhodamine B assay relative to control. As to conditions: SK-OV-3, 48 h, read-out: Activity. In a few lines: as §2
The subject of the next test is LOX IMVI. Briefly: Growth inhibition of human LOXIMVI cells assessed as growth percentage at 10 uM incubated for 48 hrs by sulforhodamine B assay relative to control. The settings on record: read-out: Activity. In a few lines: (§3)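 NCI-60 one-dose screen. Cells in RPMI 1640 with 5% FBS and 2 mM L-glutamine, seeded at 5,000–40,000 cells/well according to doubling time, and preincubated overnight at 37 °C, 5% CO2. A time-zero plate was TCA-fixed at drug addition. Compound from DMSO stock, final 10 µM, 48 h; DMSO vehicle controls. Fixation with TCA, 10% final (16% for suspension cells). SRB stain, Tris solubilization, A515. Result given as % growth versus untreated cells.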

The subject of the next test is SR. Description: Growth inhibition of human SR cells assessed as growth percentage at 10 uM incubated for 48 hrs by sulforhodamine B assay relative to control. The settings on record: read-out: Activity. Put shortly: as §2
The subject of a further test is NCI-H322M. Description: Growth inhibition of human NCI-H322M cells assessed as growth percentage at 10 uM incubated for 48 hrs by sulforhodamine B assay relative to control. As to conditions: read-out: Activity. Put shortly:
as §3

In the next test the test system is SK-MEL-5. Description: Growth inhibition of human SK-MEL-5 cells assessed as growth percentage at 10 uM incubated for 48 hrs by sulforhodamine B assay relative to control. The settings on record: SK-MEL-5, 48 h, read-out: Activity. Put shortly: as §2
The next test concerns HT-29. Briefly: Growth inhibition of human HT-29 cells assessed as growth percentage at 10 uM incubated for 48 hrs by sulforhodamine B assay relative to control. As to conditions: HT-29, 48 h, read-out: Activity. Put shortly:
as §3

The subject of another test is ACHN. Briefly: Growth inhibition of human ACHN cells assessed as growth percentage at 10 uM incubated for 48 hrs by sulforhodamine B assay relative to control. The settings on record: read-out: Activity. Put shortly: as §1
The subject of the next test is OVCAR-3. Description: Growth inhibition of human OVCAR3 cells assessed as growth percentage at 10 uM incubated for 48 hrs by sulforhodamine B assay relative to control. The settings on record: OVCAR-3, 48 h, read-out: Activity. Put shortly: as §3
A further test relates to MDA-MB-231. Description: Growth inhibition of human MDA-MB-231 cells assessed as growth percentage at 10 uM incubated for 48 hrs by sulforhodamine B assay relative to control. As to conditions: MDA-MB-231, 48 h, read-out: Activity. In a few lines:
as §3

The subject of the next test is A498. Briefly: Growth inhibition of human A498 cells assessed as growth percentage at 10 uM incubated for 48 hrs by sulforhodamine B assay relative to control. As to conditions: A498, 48 h, read-out: Activity. Put shortly: as §1
For the next test, the system named is Hs-578T. Description: Growth inhibition of human Hs 578T cells assessed as growth percentage at 10 uM incubated for 48 hrs by sulforhodamine B assay relative to control. The settings on record: read-out: Activity. Put shortly:
as §3

For the next test, the system named is DU-145. Description: Growth inhibition of human DU145 cells assessed as growth percentage at 10 uM incubated for 48 hrs by sulforhodamine B assay relative to control. As to conditions: DU-145, 48 h, read-out: Activity. In a few lines:
as §1

For another test, the system named is U-251. Briefly: Growth inhibition of human U251 cells assessed as growth percentage at 10 uM incubated for 48 hrs by sulforhodamine B assay relative to control. The settings on record: U-251, 48 h, read-out: Activity. Put shortly: as §2
The next test has as its system HL-60(TB). Description: Growth inhibition of human HL-60(TB) cells assessed as growth percentage at 10 uM incubated for 48 hrs by sulforhodamine B assay relative to control. As to conditions: HL-60, 48 h, read-out: Activity. Put shortly:
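NCI-60 single-dose screen. Cells in RPMI 1640 with 5% FBS and 2 mM L-glutamine are plated at 5,000–40,000 cells/well and preincubated overnight at 37 °C, 5% CO2. Compound is added from a DMSO stock at 10 µM final for 48 h. Cells are TCA-fixed (suspension cells 16% final) and stained with SRB. Absorbance is read at 515 nm, and percentage growth is calculated against untreated controls with a time-zero plate.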

Another test relates to RPMI-8226. Briefly: Growth inhibition of human RPMI8226 cells assessed as growth percentage at 10 uM incubated for 48 hrs by sulforhodamine B assay relative to control. The settings on record: RPMI-8226, 48 h, read-out: Activity. In a few lines: as §2
Another test has as its system SNB-19. Briefly: Growth inhibition of human SNB19 cells assessed as growth percentage at 10 uM incubated for 48 hrs by sulforhodamine B assay relative to control. The settings on record: SNB-19, 48 h, read-out: Activity. In a few lines: as §2
The next test has as its system SK-MEL-28. Briefly: Growth inhibition of human SK-MEL-28 cells assessed as growth percentage at 10 uM incubated for 48 hrs by sulforhodamine B assay relative to control. The settings on record: SK-MEL-28, 48 h, read-out: Activity. In a few lines:
as §2

The test system of a further test is NCI-H522. Description: Growth inhibition of human NCI-H522 cells assessed as growth percentage at 10 uM incubated for 48 hrs by sulforhodamine B assay relative to control. As to conditions: NCI-H522, 48 h, read-out: Activity. Put shortly: as §3
The test system of a further test is OVCAR-4. Description: Growth inhibition of human OVCAR4 cells assessed as growth percentage at 10 uM incubated for 48 hrs by sulforhodamine B assay relative to control. The settings on record: OVCAR-4, 48 h, read-out: Activity. In a few lines:
as §3

A further test concerns NCI-H460. Briefly: Growth inhibition of human NCI-H460 cells assessed as growth percentage at 10 uM incubated for 48 hrs by sulforhodamine B assay relative to control. The settings on record: NCI-H460, 48 h, read-out: Activity. Put shortly:
as §3

Take `O=C1NC2=C(C(=O)c3ccccc32)C(c2ccc3c(c2)OCO3)N1` (racemic): the growth at 10 µM in the test on HCT-116 is 108%; in the test with BT-549, 102%; with UACC-62, 101%; in the test with PC-3 it was 101%; in the test on SK-OV-3 it was 104%; in the test on LOX IMVI it was 96.8%. In addition, the growth at 10 µM with SR was determined as 110%; in the test with NCI-H322M it was 111%; in the test with SK-MEL-5, 101%; with HT-29, 107%; with ACHN it was 104%; in the test with OVCAR-3, 115%. The growth at 10 µM with MDA-MB-231 was 109%; in the test with A498 it was 112%; with Hs-578T, 98.8%; with DU-145, 114%; with U-251, 100%; in the test on HL-60(TB), 98.9%. Moreover, the growth at 10 µM in the test on RPMI-8226 was 107%; in the test with SNB-19, 97.9%; in the test with SK-MEL-28, 114%; in the test on NCI-H522, 90.7%; with OVCAR-4, 116%; in the test with NCI-H460, 113%.

On to `CC(=O)C1=C(C)NC(=O)NC1c1ccc2c(c1)OCO2` (racemic), for which the growth at 10 µM was determined as 108% in the test with HCT-116; 112% with BT-549; 98.9% with UACC-62; 99% with PC-3; 103% in the test on SK-OV-3; 96.4% in the test on LOX IMVI. In addition, the growth at 10 µM in the test on SR was determined as 108%; in the test with NCI-H322M, 104%; with SK-MEL-5, 100%; in the test with HT-29 it was 104%; with ACHN, 108%; with OVCAR-3 it was 115%. The growth at 10 µM in the test with MDA-MB-231 came out at 102%; with A498 it was 120%; in the test on Hs-578T, 111%; in the test with DU-145, 118%; in the test with U-251 it was 100%; in the test on HL-60(TB), 98.6%. The growth at 10 µM with RPMI-8226 is 103%; with SNB-19, 95.4%; in the test on SK-MEL-28, 115%; with NCI-H522, 91.1%; with OVCAR-4 it was 108%; in the test with NCI-H460, 114%.

Regarding `CC1=C(C(=O)OC(C)C)C(c2ccc3c(c2)OCO3)NC(=S)N1` (racemic), the growth at 10 µM in the test on HCT-116 is 95.6%; in the test on BT-549, 96%; in the test with UACC-62 it was 85.2%; in the test on PC-3 it was 86%; in the test on SK-OV-3 it was 105%; in the test with LOX IMVI it was 97.3%. The growth at 10 µM worked out at 103% with SR; 108% in the test on NCI-H322M; 98.5% with SK-MEL-5; 103% with HT-29; 99.3% in the test with ACHN; 121% with OVCAR-3. For the same compound, the growth at 10 µM stood at 101% in the test with MDA-MB-231; 109% in the test with A498; 97.3% with Hs-578T; 109% in the test with DU-145; 102% in the test on U-251; 105% in the test on HL-60(TB). The growth at 10 µM was determined as 87.7% in the test with RPMI-8226; 95.5% in the test with SNB-19; 106% in the test with SK-MEL-28; 86.4% in the test with NCI-H522; 98.4% in the test on OVCAR-4; 110% in the test on NCI-H460.

As for `CC1=C(C(=O)OC(C)C)C(c2ccc3c(c2)OCO3)NC(=O)N1` (racemic), the growth at 10 µM in the test with HCT-116 came to 96.4%; with BT-549, 93.7%; in the test with UACC-62, 94.9%; in the test with PC-3 it was 101%; in the test with SK-OV-3 it was 105%; in the test on LOX IMVI, 96.3%. In addition, the growth at 10 µM with SR was 108%; in the test with NCI-H322M, 113%; with SK-MEL-5 it was 97.6%; with HT-29, 103%; in the test with ACHN, 103%; in the test on OVCAR-3, 114%. Moreover, the growth at 10 µM is 104% with MDA-MB-231; 104% in the test with A498; 102% in the test with Hs-578T; 108% with DU-145; 100% in the test with U-251; 108% in the test with HL-60(TB). For the same compound, the growth at 10 µM with RPMI-8226 was 101%; in the test on SNB-19 it was 93.6%; in the test with SK-MEL-28, 108%; in the test with NCI-H522, 91.1%; with OVCAR-4, 103%; in the test with NCI-H460 it was 110%.

On to `CC(=O)C1=C(C)Nc2nc3ccccc3n2C1c1ccc2c(c1)OCO2` (racemic), for which the growth at 10 µM came out at 98.9% in the test with HCT-116; 102% with BT-549; 94.4% in the test with UACC-62; 92.8% in the test on PC-3; 106% in the test on SK-OV-3; 94.9% in the test with LOX IMVI. In addition, the growth at 10 µM with SR worked out at 73.8%; with NCI-H322M, 98.1%; in the test with SK-MEL-5 it was 102%; with HT-29, 105%; in the test on ACHN, 110%; in the test on OVCAR-3, 105%. In addition, the growth at 10 µM with MDA-MB-231 came out at 93.5%; in the test with A498, 112%; in the test on Hs-578T, 99.8%; in the test on DU-145 it was 109%; in the test on U-251, 95.7%; in the test with HL-60(TB) it was 98.4%. Moreover, the growth at 10 µM amounted to 96.4% with RPMI-8226; 99.6% with SNB-19; 107% in the test with SK-MEL-28; 73% with NCI-H522; 102% in the test on OVCAR-4; 112% with NCI-H460.
